Test results published in ChEMBL document CHEMBL1124934, “Synthesis and structure-activity relationships of dynorphin A-(1-8) amide analogues” (J Med Chem, 1990).
Square brackets hold non-standard residues; d marks the D form. Peptide text beside a SMILES is read from it. Phe(4-NO2) = N[C@@H](Cc1ccc([N+](=O)[O-])cc1)C(=O)O; NMeY = CN[C@@H](Cc1ccc(O)cc1)C(=O)O; NMeF = CN[C@@H](Cc1ccccc1)C(=O)O; Sar = CNCC(=O)O

Columns and labels:
[1] = biological target: Delta-type opioid receptor (Mus musculus, UniProt P32300); experiment: Evaluated for inhibitory activity against Opioid receptor delta 1 of mouse vas deferens (MVD).; format: tissue-based
Sequence of Delta-type opioid receptor (P32300 whole entry): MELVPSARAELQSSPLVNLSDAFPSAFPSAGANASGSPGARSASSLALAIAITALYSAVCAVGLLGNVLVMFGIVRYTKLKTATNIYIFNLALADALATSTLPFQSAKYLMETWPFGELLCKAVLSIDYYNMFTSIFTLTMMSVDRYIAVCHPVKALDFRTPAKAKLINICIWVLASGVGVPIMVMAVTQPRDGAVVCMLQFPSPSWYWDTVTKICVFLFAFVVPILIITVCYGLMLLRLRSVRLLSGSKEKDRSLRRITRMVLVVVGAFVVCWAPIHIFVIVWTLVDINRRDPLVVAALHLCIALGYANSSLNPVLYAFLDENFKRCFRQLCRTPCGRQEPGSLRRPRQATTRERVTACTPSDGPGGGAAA

[2] = biological target: T1, Mu-type opioid receptor (Cavia porcellus, UniProt P97266); experiment: Evaluated for inhibitory activity against Opioid receptor mu 1 of guinea pig ileum (GPI); format: tissue-based
T1 sequence (P97266 whole entry): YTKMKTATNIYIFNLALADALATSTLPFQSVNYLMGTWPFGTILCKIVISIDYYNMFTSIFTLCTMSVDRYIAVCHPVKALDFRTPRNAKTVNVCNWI

[3] = biological target: T1, Mu-type opioid receptor; experiment: Binding affinities against Opioid receptor mu 1 of guinea pig brain membrane using [3H]DAGO as the radioligand using competition binding assays.
In short: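 μ-site competition binding on crude P2 membranes from male Hartley guinea pig brain (1 g original wet weight/20 mL, 50 mM Tris-HCl pH 7.6) with 5 nM [3H]DAGO and varied competitor, 60 min at 25 °C. GF/B filtration (1% polyethylenimine presoaked), six ice-cold buffer rinses, scintillation counting. Nonspecific binding with 10 μM levallorphan. Mean of five or six determinations ± SEM.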

[4] = tested on: Mus musculus; experiment: Evaluated for analgesic effect using mouse tail-pinch test after intravenous administration; 1.27-3.29; format: functional
In short: (§1)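 Mice, intravenous dosing, tail-pinch analgesia test. Four doses per compound, each dose tested on at least eight animals, giving ED50 in mg/kg.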

[5] = tested on: Mus musculus; experiment: Evaluated for analgesic effect using mouse tail-pinch test after intravenous administration; 1.97-5.67; format: functional; in short: as §1
[6] = tested on: Mus musculus; experiment: Evaluated for analgesic effect using mouse tail-pinch test after intravenous administration; format: functional; in short: as §1
[7] = tested on: Mus musculus; experiment: Evaluated for analgesic effect using mouse tail-pinch test after intravenous administration; 0.25-2.26; format: functional; in short: as §1
[8] = tested on: Mus musculus; experiment: Evaluated for analgesic effect using mouse tail-pinch test after intravenous administration; 0.35-1.71; format: functional; in short: as §1
[9] = tested on: Mus musculus; experiment: Evaluated for analgesic effect using mouse tail-pinch test after intravenous administration; 2.21-9.32; format: functional; in short: as §1
[10] = tested on: Mus musculus; experiment: Evaluated for analgesic effect using mouse tail-pinch test after intravenous administration; 0.11-0.52; format: functional; in short: as §1
[11] = tested on: Mus musculus; experiment: Evaluated for analgesic effect using mouse tail-pinch test after intravenous administration; 0.64-2.34; format: functional; in short: as §1

SMILES	IC50 [1]	IC50 [2]	also measured
CN[C@@H](Cc1ccc(O)cc1)C(=O)NCC(=O)NCC(=O)N[C@@H](Cc1ccccc1)C(=O)N(C)[C@@H](CC(C)C)C(=O)N[C@@H](CCCNC(=N)N)C(=O)N[C@@H](CCCNC(=N)N)C(=O)N[C@H](CC(C)C)C(N)=O	25.3 nM	11.9 nM	
CN[C@@H](Cc1ccc(O)cc1)C(=O)NCC(=O)N[C@H](C)C(=O)N[C@@H](Cc1ccccc1)C(=O)N[C@@H](CC(C)C)C(=O)N[C@@H](CCCN=C(N)N)C(=O)N[C@@H](CCCN=C(N)N)C(=O)N[C@@H](CC(C)C)C(N)=O	210 nM	12.7 nM	
CN[C@@H](Cc1ccc(O)cc1)C(=O)NCC(=O)NCC(=O)N[C@@H](Cc1ccccc1)C(=O)N[C@@H](CC(C)C)C(=O)N[C@@H](CCCNC(=N)N)C(=O)N(C)[C@@H](CCCNC(=N)N)C(=O)N[C@H](CC(C)C)C(N)=O	4.8 nM	0.5 nM	Ki [3]: 3.34 nM
CN[C@@H](Cc1ccc(O)cc1)C(=O)NCC(=O)NCC(=O)N[C@H](Cc1ccccc1)C(=O)N[C@@H](CC(C)C)C(=O)N[C@@H](CCCN=C(N)N)C(=O)N(C)[C@@H](CCCN=C(N)N)C(=O)N[C@@H](CC(C)C)C(N)=O			ED50 [4]: 2.04 mg/kg
CCNC(=O)[C@@H](CC(C)C)NC(=O)[C@H](CCCNC(=N)N)NC(=O)[C@H](CCCNC(=N)N)NC(=O)[C@H](CC(C)C)NC(=O)[C@H](Cc1ccccc1)NC(=O)CNC(=O)CNC(=O)[C@H](Cc1ccc(O)cc1)NC	4.6 nM	0.7 nM	
CCNC(=O)[C@H](CC(C)C)NC(=O)[C@H](CCCN=C(N)N)NC(=O)[C@H](CCCN=C(N)N)NC(=O)[C@H](CC(C)C)NC(=O)[C@@H](Cc1ccccc1)NC(=O)CNC(=O)CNC(=O)[C@H](Cc1ccc(O)cc1)NC			ED50 [5]: 3.34 mg/kg
CN[C@@H](Cc1ccc(O)cc1)C(=O)NCC(=O)NCC(=O)N[C@H](Cc1ccccc1)C(=O)N[C@H](CC(C)C)C(=O)N[C@@H](CCCNC(=N)N)C(=O)N[C@@H](CCCNC(=N)N)C(=O)N[C@@H](CC(C)C)C(N)=O	> 1740 nM	82 nM	ED50 [6]: > 6 mg/kg
CN[C@@H](Cc1ccc(O)cc1)C(=O)NCC(=O)NCC(=O)N[C@@H](Cc1ccccc1)C(=O)N[C@H](C)C(=O)N[C@@H](CCCNC(=N)N)C(=O)N[C@@H](CCCNC(=N)N)C(=O)N[C@H](CC(C)C)C(N)=O	9800 nM	6000 nM	
CN[C@@H](Cc1ccc(O)cc1)C(=O)NCC(=O)NCC(=O)N[C@H](Cc1ccccc1)C(=O)N[C@H](C)C(=O)N[C@@H](CCCN=C(N)N)C(=O)N[C@@H](CCCN=C(N)N)C(=O)N[C@@H](CC(C)C)C(N)=O			ED50 [6]: > 20 mg/kg
CN[C@@H](Cc1ccc(O)cc1)C(=O)NCC(=O)NNC(=O)N[C@@H](Cc1ccccc1)C(=O)N[C@@H](CC(C)C)C(=O)N[C@@H](CCCNC(=N)N)C(=O)N[C@@H](CCCNC(=N)N)C(=O)N[C@H](CC(C)C)C(N)=O	62.4 nM	18.6 nM	
CN[C@@H](Cc1ccc(O)cc1)C(=O)NCC(=O)NCC(=O)N[C@@H](Cc1ccccc1)C(=O)N[C@@H](CC(C)C)C(=O)N[C@@H](CCCN=C(N)N)C(=O)N[C@@H](CCCN=C(N)N)C(=O)N[C@@H](CC(C)C)C(N)=O		> 3000 nM	
CN[C@@H](Cc1ccc(O)cc1)C(=O)NCC(=O)NCC(=O)N[C@@H](Cc1ccccc1)C(=O)N[C@@H](CC(C)C)C(=O)N[C@@H](CCCCN=C(N)N)C(=O)N[C@@H](CCCN=C(N)N)C(=O)N[C@H](CC(C)C)C(N)=O [listing 1 of 2 here]	12 nM	2.6 nM	
CN[C@@H](Cc1ccc(O)cc1)C(=O)NCC(=O)NCC(=O)N[C@@H](Cc1ccccc1)C(=O)N[C@@H](CC(C)C)C(=O)N[C@@H](CCCCN=C(N)N)C(=O)N[C@@H](CCCN=C(N)N)C(=O)N[C@H](CC(C)C)C(N)=O [listing 2 of 2 here]			ED50 [6]: > 8 mg/kg
CCNC(=O)[C@@H](CC(C)C)NC(=O)[C@H](CCCNC(=N)N)N(C)C(=O)[C@H](CCCNC(=N)N)NC(=O)[C@H](CC(C)C)NC(=O)[C@H](Cc1ccccc1)NC(=O)CNC(=O)CNC(=O)[C@H](Cc1ccc(O)cc1)NC	7.4 nM	0.3 nM	Ki [3]: 4.51 nM
CCNC(=O)[C@@H](CC(C)C)NC(=O)[C@H](CCCN=C(N)N)N(C)C(=O)[C@H](CCCN=C(N)N)NC(=O)[C@H](CC(C)C)NC(=O)[C@H](Cc1ccccc1)NC(=O)CNC(=O)CNC(=O)[C@H](Cc1ccc(O)cc1)NC			ED50 [7]: 0.75 mg/kg
CCCCCCNC(=O)[C@@H](CC(C)C)NC(=O)[C@H](CCCNC(=N)N)NC(=O)[C@H](CCCNC(=N)N)NC(=O)[C@H](CC(C)C)NC(=O)[C@H](Cc1ccccc1)NC(=O)CNC(=O)CNC(=O)[C@H](Cc1ccc(O)cc1)NC	22.3 nM	6.6 nM	
CCCCCCNC(=O)[C@H](CC(C)C)NC(=O)[C@H](CCCN=C(N)N)NC(=O)[C@H](CCCN=C(N)N)NC(=O)[C@H](CC(C)C)NC(=O)[C@@H](Cc1ccccc1)NC(=O)CNC(=O)CNC(=O)[C@H](Cc1ccc(O)cc1)NC			ED50 [6]: > 7 mg/kg
CCNC(=O)[C@@H](CC(C)C)NC(=O)[C@H](CCCN=C(N)N)N(C)C(=O)[C@H](CCCN=C(N)N)NC(=O)[C@H](CC(C)C)NC(=O)[C@H](Cc1ccc([N+](=O)[O-])cc1)NC(=O)CNC(=O)CNC(=O)[C@H](Cc1ccc(O)cc1)NC [listing 1 of 2 here]	3.7 nM	0.5 nM	Ki [3]: 1.74 nM
CCNC(=O)[C@@H](CC(C)C)NC(=O)[C@H](CCCN=C(N)N)N(C)C(=O)[C@H](CCCN=C(N)N)NC(=O)[C@H](CC(C)C)NC(=O)[C@H](Cc1ccc([N+](=O)[O-])cc1)NC(=O)CNC(=O)CNC(=O)[C@H](Cc1ccc(O)cc1)NC [listing 2 of 2 here]			ED50 [8]: 0.77 mg/kg
CN[C@@H](Cc1ccc(O)cc1)C(=O)NCC(=O)NCC(=O)N[C@@H](Cc1ccccc1)C(=O)N[C@@H](CC(C)C)C(=O)N(C)[C@@H](CCCN=C(N)N)C(=O)N[C@@H](CCCN=C(N)N)C(=O)N[C@H](CC(C)C)C(N)=O [listing 1 of 2 here]	114 nM	20.6 nM	
CN[C@@H](Cc1ccc(O)cc1)C(=O)NCC(=O)NCC(=O)N[C@@H](Cc1ccccc1)C(=O)N[C@@H](CC(C)C)C(=O)N(C)[C@@H](CCCN=C(N)N)C(=O)N[C@@H](CCCN=C(N)N)C(=O)N[C@H](CC(C)C)C(N)=O [listing 2 of 2 here]			ED50 [9]: 4.54 mg/kg
CC[C@H](C)[C@H](NC(=O)[C@H](CCCNC(=N)N)NC(=O)[C@H](CCCNC(=N)N)NC(=O)[C@H](CC(C)C)NC(=O)[C@H](Cc1ccccc1)NC(=O)CNC(=O)CNC(=O)[C@@H](N)Cc1ccc(O)cc1)C(N)=O	3 nM	0.2 nM	Ki [3]: 7.16 nM
CCNC(=O)[C@@H](CC(C)C)NC(=O)[C@H](CCCN=C(N)N)N(C)C(=O)[C@H](CCCN=C(N)N)NC(=O)[C@@H]1CSSC[C@@H](NC(=O)[C@@H](N)Cc2ccc(O)cc2)C(=O)NCC(=O)N[C@@H](Cc2ccccc2)C(=O)N1 [listing 1 of 2 here]	0.13 nM	0.007 nM	Ki [3]: 0.85 nM
CCNC(=O)[C@@H](CC(C)C)NC(=O)[C@H](CCCN=C(N)N)N(C)C(=O)[C@H](CCCN=C(N)N)NC(=O)[C@@H]1CSSC[C@@H](NC(=O)[C@@H](N)Cc2ccc(O)cc2)C(=O)NCC(=O)N[C@@H](Cc2ccccc2)C(=O)N1 [listing 2 of 2 here]			ED50 [10]: 0.22 mg/kg
CC(C)C[C@H](NC(=O)[C@H](CCCN=C(N)N)NC(=O)[C@H](CCCN=C(N)N)NC(=O)[C@H](CC(C)C)NC(=O)[C@H](Cc1ccccc1)NC(=O)CNC(=O)CN(C)C(=O)[C@@H](N)Cc1ccc(O)cc1)C(N)=O (H-Y[Sar]GFLRRL-NH2)			ED50 [6]: > 10 mg/kg
CC(C)C[C@H](NC(=O)[C@H](CCCNC(=N)N)NC(=O)[C@H](CCCNC(=N)N)NC(=O)[C@H](CC(C)C)NC(=O)[C@H](Cc1ccccc1)NC(=O)CNC(=O)CN(C)C(=O)[C@@H](N)Cc1ccc(O)cc1)C(N)=O (H-Y[Sar]GFLRRL-NH2)	1770 nM	897 nM	
CN[C@@H](Cc1ccc(O)cc1)C(=O)N[C@@H](C)C(=O)NCC(=O)N[C@@H](Cc1ccccc1)C(=O)N[C@@H](CC(C)C)C(=O)N[C@@H](CCCN=C(N)N)C(=O)N[C@@H](CCCN=C(N)N)C(=O)N[C@@H](CC(C)C)C(N)=O (H-[NMeY]AGFLRRL-NH2)			ED50 [6]: > 5 mg/kg
CN[C@@H](Cc1ccc(O)cc1)C(=O)N[C@@H](C)C(=O)NCC(=O)N[C@@H](Cc1ccccc1)C(=O)N[C@@H](CC(C)C)C(=O)N[C@@H](CCCNC(=N)N)C(=O)N[C@@H](CCCNC(=N)N)C(=O)N[C@@H](CC(C)C)C(N)=O (H-[NMeY]AGFLRRL-NH2)	25.7 nM	13.9 nM	Ki [3]: 1.25 nM
CN[C@@H](Cc1ccc(O)cc1)C(=O)NCC(=O)NCC(=O)N(C)[C@@H](Cc1ccccc1)C(=O)N[C@@H](CC(C)C)C(=O)N[C@@H](CCCNC(=N)N)C(=O)N[C@@H](CCCNC(=N)N)C(=O)N[C@@H](CC(C)C)C(N)=O (H-[NMeY]GG[NMeF]LRRL-NH2)	121 nM	26.7 nM	
CN[C@@H](Cc1ccc(O)cc1)C(=O)NCC(=O)NCC(=O)N[C@@H](Cc1ccc([N+](=O)[O-])cc1)C(=O)N[C@@H](CC(C)C)C(=O)N[C@@H](CCCN=C(N)N)C(=O)N[C@@H](CCCN=C(N)N)C(=O)N[C@@H](CC(C)C)C(N)=O (H-[NMeY]GG[Phe(4-NO2)]LRRL-NH2)	3.8 nM	1.3 nM	ED50 [11]: 1.23 mg/kg; Ki [3]: 1.01 nM
